Reference: ChEMBL document CHEMBL1131259, “Synthesis and evaluation of diphenyl phosphonate esters as inhibitors of the trypsin-like granzymes A and K and mast cell tryptase” (J Med Chem, 1998)
Active and inactive are the calls of the source. The calls are words filed in the database; no cut-off is given here.

How the values were obtained:
[1] = biological target: T1, Serine protease 1 (Bos taurus) (UniProt P00760); test: Inhibition of bovine trypsin
T1 sequence (whole entry): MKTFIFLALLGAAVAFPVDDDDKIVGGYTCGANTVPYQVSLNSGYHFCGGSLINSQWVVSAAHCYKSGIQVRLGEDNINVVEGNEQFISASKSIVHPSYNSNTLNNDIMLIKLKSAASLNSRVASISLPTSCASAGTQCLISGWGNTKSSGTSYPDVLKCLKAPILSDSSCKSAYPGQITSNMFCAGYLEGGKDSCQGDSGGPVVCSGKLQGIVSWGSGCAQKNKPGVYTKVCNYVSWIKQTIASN
In short: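 Irreversible inhibition assayed by incubation at 25 °C in 0.1 M Hepes, 0.01 M CaCl2, pH 7.5 (2% DMSO), inhibitor 1.0–450 μM. Timed aliquots were read for residual activity on Cbz-Arg-SBzl with DTNB at 410 nm. Pseudo-first-order k_obs came from ln vt/vo vs time, using 5–10 points over 2–3 half-lives, three k_obs per inhibitor. DMSO-only controls were run. For no-inhibition lines, none was seen after 25 min.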

[2] = biological target: T2, Granzyme A (Homo sapiens) (UniProt P12544); test: Inhibition of human granzyme A
T2 sequence (whole entry): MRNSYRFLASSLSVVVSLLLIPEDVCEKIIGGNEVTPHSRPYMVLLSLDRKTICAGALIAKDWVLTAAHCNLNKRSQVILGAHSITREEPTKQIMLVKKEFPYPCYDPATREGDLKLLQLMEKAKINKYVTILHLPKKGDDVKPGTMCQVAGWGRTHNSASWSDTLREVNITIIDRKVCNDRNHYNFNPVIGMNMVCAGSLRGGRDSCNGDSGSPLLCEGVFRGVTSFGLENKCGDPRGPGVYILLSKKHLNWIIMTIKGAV
In short: (§1)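 Recombinant human and rat granzyme A, incubated with inhibitor (1.0–450 μM) at 25 °C in 0.1 M Hepes, 0.01 M CaCl2, pH 7.5 (7.6% DMSO). Timed aliquots were read for residual activity on Cbz-Arg-SBzl with DTNB at 405 nm. k_obs came from ln vt/vo vs time over 5–10 points and 2–3 half-lives, two k_obs per inhibitor. DMSO controls were run.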

[3] = biological target: T3, Granzyme K (Rattus norvegicus) (UniProt P49864); test: Inhibition of rat granzyme K
T3 sequence (whole entry): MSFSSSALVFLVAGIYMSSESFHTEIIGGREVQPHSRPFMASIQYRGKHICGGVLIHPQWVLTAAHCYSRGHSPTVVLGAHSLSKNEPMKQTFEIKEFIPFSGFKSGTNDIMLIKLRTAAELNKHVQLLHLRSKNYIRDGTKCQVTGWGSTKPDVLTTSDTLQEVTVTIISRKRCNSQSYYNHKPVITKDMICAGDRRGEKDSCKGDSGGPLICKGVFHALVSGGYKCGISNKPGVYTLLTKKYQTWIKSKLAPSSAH
In short: (§2)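 Native rat granzyme K, purified by size-exclusion in 1 M NaCl then MonoS cation exchange. Incubated with inhibitor (1.0–450 μM) at 25 °C in 0.1 M Hepes, 0.01 M CaCl2, pH 7.5 (7.1% DMSO). Timed aliquots were read for residual activity on Cbz-Arg-SBzl with DTNB at 405 nm. k_obs came from ln vt/vo vs time, one or two per inhibitor. For no-inhibition lines, none was seen after 25 min.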

Tryptase (Homo sapiens) [4] = biological target: T4, Tryptase (Homo sapiens) (UniProt Q9BZJ3+Q15661+Q9NRR2); test: Inhibition of mast cell tryptase; type: protein assay
In short: (§3)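 Human lung mast cell tryptase, high-molecular-weight form, heparin-free, active sites titrated with MUGB. Incubated with inhibitor at 25 °C in 0.1 M Hepes, 10% glycerol, 10 mM heparin, pH 7.5 (7.1% DMSO). […] DMSO controls were run.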

[5] = biological target: T3, Granzyme K (Rattus norvegicus); test: Compound was evaluated to inhibit rat granzyme K; No inhibition; in short: as §2
[6] = biological target: T5, Granzyme A (Rattus norvegicus) (UniProt Q8CJF4); test: Inhibition of rat granzyme A.; in short: as §1
T5 sequence (whole entry): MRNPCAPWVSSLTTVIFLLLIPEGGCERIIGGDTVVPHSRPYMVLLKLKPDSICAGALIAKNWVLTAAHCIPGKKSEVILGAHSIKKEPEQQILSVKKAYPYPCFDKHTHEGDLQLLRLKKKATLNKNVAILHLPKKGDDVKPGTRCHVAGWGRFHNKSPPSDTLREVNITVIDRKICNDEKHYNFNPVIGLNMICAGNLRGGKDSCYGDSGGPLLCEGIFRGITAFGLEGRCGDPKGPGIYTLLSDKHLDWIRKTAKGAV

Tryptase (Homo sapiens) [7] = biological target: T4, Tryptase (Homo sapiens); test: Compound was evaluated to inhibit mast cell tryptase; No inhibition; type: protein assay; in short: as §3

| SMILES | K obs / 1 [1] [M⁻¹ s⁻¹] | kobs/[I] (second-order inactivation rate constant) [2] [M⁻¹ s⁻¹] | kobs/[I] (second-order inactivation rate constant) [3] [M⁻¹ s⁻¹] | kobs/[I] (second-order inhibition rate constant) (Tryptase (Homo sapiens) [4]) [M⁻¹ s⁻¹] | K obs / 1 [5] | K obs / 1 [6] [M⁻¹ s⁻¹] | K obs / 1 (Tryptase (Homo sapiens) [7]) |
| --- | --- | --- | --- | --- | --- | --- | --- |
| N=C(N)c1ccc(CC(NC(=O)OCc2ccccc2)P(=O)(Oc2ccccc2)Oc2ccccc2)cc1 (stereo not drawn) | 24 | 2750 | 2.1 | 17 | – | – | – |
| NCCCCC(NC(=O)OCc1ccccc1)P(=O)(Oc1ccccc1)Oc1ccccc1 (stereo not drawn) | 6240 | 1210 | 23 | 89 | – | – | – |
| C[C@H](NC(=O)[C@@H](CC(=O)OC(C)(C)C)NC(=O)OCc1ccccc1)C(=O)NC(c1ccc(C(=N)N)cc1)P(=O)(Oc1ccccc1)Oc1ccccc1 (stereo partly drawn) | 2000 | 280 | – | 3 | inactive | – | – |
| N=C(N)c1ccc(C(NC(=O)/C=C/c2ccco2)P(=O)(Oc2ccccc2)Oc2ccccc2)cc1 (stereo not drawn) | 360 | 1740 | 32 | – | – | 1740 | inactive |
| NC(N)c1ccc(C(NC(=O)[C@@H]2CCCN2C(=O)CNS(=O)(=O)Cc2ccccc2)P(=O)(Oc2ccccc2)Oc2ccccc2)cc1 (stereo partly drawn) | 37100 | 3650 | 87 | 2 | – | – | – |
| N=C(N)c1ccc(C(NC(=O)[C@@H]2CCCN2C(=O)OCc2ccccc2)P(=O)(Oc2ccccc2)Oc2ccccc2)cc1 (stereo partly drawn) | 910 | 790 | 34 | 1.2 | – | – | – |
| C[C@@H](O)[C@H](NC(=O)OCc1ccccc1)C(=O)NC(c1ccc(C(=N)N)cc1)P(=O)(Oc1ccccc1)Oc1ccccc1 (stereo partly drawn) | 97 | 2220 | 3 | – | – | – | inactive |
| CC(C)(C)OC(=O)N[C@H](Cc1ccccc1)C(=O)N1CCC[C@H]1C(=O)NC(c1ccc(C(N)N)cc1)P(=O)(Oc1ccccc1)Oc1ccccc1 (stereo partly drawn) | 130 | 170 | 56 | 0.4 | – | – | – |
| NC(N)c1ccc(C(NC(=O)c2cccc(Oc3ccccc3)c2)P(=O)(Oc2ccccc2)Oc2ccccc2)cc1 (stereo not drawn) | 50 | 340 | 1 | – | – | 470 | inactive |
| N=C(N)c1ccc(C(NC(=O)/C=C/c2cccs2)P(=O)(Oc2ccccc2)Oc2ccccc2)cc1 (stereo not drawn) | 300 | 740 | 4 | 1 | – | 430 | – |
| C[C@H](NC(=O)OCc1ccccc1)C(=O)N[C@H](C)C(=O)N[C@@H](C)C(=O)NC(c1ccc(C(N)N)cc1)P(=O)(Oc1ccccc1)Oc1ccccc1 (stereo partly drawn) | 1780 | 730 | 7 | 2 | – | 590 | – |
| NC(N)c1ccc(C(NC(=O)c2ccccc2Oc2ccccc2)P(=O)(Oc2ccccc2)Oc2ccccc2)cc1 (stereo not drawn) | 670 | 540 | 1 | 0.4 | – | 340 | – |
| C[C@H](NC(=O)[C@H]1CCCN1C(=O)OCc1ccccc1)C(=O)NC(c1ccc(C(=N)N)cc1)P(=O)(Oc1ccccc1)Oc1ccccc1 (stereo partly drawn) | 240 | 380 | 5 | 1 | – | – | – |
| NC(N)c1ccc(C(NC(=O)OCc2cccc3ccccc23)P(=O)(Oc2ccccc2)Oc2ccccc2)cc1 (stereo not drawn) | 30 | 160 | 12 | – | – | 90 | inactive |
| N=C(N)c1ccc(C(NC(=O)[C@@H]2CCCN2C(=O)CCc2ccccc2)P(=O)(Oc2ccccc2)Oc2ccccc2)cc1 (stereo partly drawn) | 1520 | 1510 | 50 | 0.4 | – | – | – |
| N=C(N)c1ccc(C(NC(=O)[C@H](CCCCN)NC(=O)OCc2ccccc2)P(=O)(Oc2ccccc2)Oc2ccccc2)cc1 (stereo partly drawn) | 30 | 30 | 1 | – | – | 15 | inactive |
| C[C@H](NC(=O)[C@@H](C)NC(=O)OCc1ccccc1)C(=O)NC(c1ccc(C(=N)N)cc1)P(=O)(Oc1ccccc1)Oc1ccccc1 (stereo partly drawn) | 3620 | 820 | 5 | 2 | – | 480 | – |
| N=C(N)c1ccc(C(NC(=O)CCC(=O)O)P(=O)(Oc2ccccc2)Oc2ccccc2)cc1 (stereo not drawn) | 45 | 857 | 0.3 | 0.2 | – | – | – |
| N=C(N)c1ccc(C(NC(=O)[C@@H]2CCCN2C(=O)c2ccccc2Oc2ccccc2)P(=O)(Oc2ccccc2)Oc2ccccc2)cc1 (stereo partly drawn) | 7760 | 610 | 60 | 0.9 | – | – | – |
| N=C(N)c1ccc(C(NC(=O)/C=C/c2ccccc2)P(=O)(Oc2ccccc2)Oc2ccccc2)cc1 (stereo not drawn) | 110 | 400 | 3 | 0.3 | – | 340 | – |
| NCCCCCC(NC(=O)OCc1ccccc1)P(=O)(Oc1ccccc1)Oc1ccccc1 (stereo not drawn) | 21 | 23 | 1.1 | 0.7 | – | – | – |
| CC(C)[C@H](NC(=O)OCc1ccccc1)C(=O)NC(c1ccc(C(=N)N)cc1)P(=O)(Oc1ccccc1)Oc1ccccc1 (stereo partly drawn) | 41 | 6.7 | 0.7 | 21.2 | – | – | – |
| N=C(N)c1ccc(C(NC(=O)[C@@H]2CCCN2C(=O)CC(c2ccccc2)c2ccccc2)P(=O)(Oc2ccccc2)Oc2ccccc2)cc1 (stereo partly drawn) | 2660 | 250 | 1830 | – | – | – | inactive |
| C[C@H](NC(=O)[C@@H](Cc1ccccc1)NC(=O)OCc1ccccc1)C(=O)NC(c1ccc(C(N)N)cc1)P(=O)(Oc1ccccc1)Oc1ccccc1 (stereo partly drawn) | 3010 | 1770 | 4.2 | 4 | – | – | – |
| C[C@H](NC(=O)[C@@H](CC(=O)O)NC(=O)OCc1ccccc1)C(=O)NC(c1ccc(C(=N)N)cc1)P(=O)(Oc1ccccc1)Oc1ccccc1 (stereo partly drawn) | 2550 | 240 | 6 | 0.7 | – | – | – |
| C[C@H](NC(=O)[C@@H](C)NC(=O)CCC(=O)O)C(=O)NC(c1ccc(C(=N)N)cc1)P(=O)(Oc1ccccc1)Oc1ccccc1 (stereo partly drawn) | 640 | 260 | 0.3 | 0.7 | – | – | – |
